Key:
[1] = biological target: T1, Pseudomonas aeruginosa lectin LecA (Pseudomonas aeruginosa, UniProt Q05097); experiment: Electrochemical; settings: LecA sensor, n.b. = no binding; for K d from CV: cyclic voltammetry; for K d from DPV: differential pulse voltammetry
T1 sequence (Q05097 1-122): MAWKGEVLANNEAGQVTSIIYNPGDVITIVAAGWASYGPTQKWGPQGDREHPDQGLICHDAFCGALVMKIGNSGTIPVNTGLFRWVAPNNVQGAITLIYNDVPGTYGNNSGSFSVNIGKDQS
Method in brief: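 P. aeruginosa LecA (commercial, ≥70%) coupled at 10 μM for 1 h to an EDC/NHS-activated MUA/DTT layer on a gold nanoparticle–graphene screen-printed electrode, then blocked 30 min with 1% BSA. Sugars titrated in 10 mM PBS with 1 mM CaCl2 and 1 mM MnCl2. Read in 25 mM [Fe(CN)6]3−/4− with 0.2 M KCl at 25 °C. CV: −0.2 to 0.8 V, 0.05 V s−1. DPV: −0.2 to 0.5 V. Reduction-peak Δip fitted to a one-site model.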

LecA = settings: n.b. = no binding, no reference given; cited from earlier work
ConA = settings: read-out: Reported Kd; cited from earlier work

| Molecule | K d from CV [1] | K d from DPV [1] | Reported Kd (LecA) | Kd (ConA) [µM] |
| --- | --- | --- | --- | --- |
| OC[C@H]1OC(O)[C@@H](O)[C@@H](O)[C@@H]1O (some centres unmarked) [mannose (3), mannose] | n.b. | n.b. | n.b. | 57 |
| mannan [mannan (4)] | n.b. | n.b. | n.b. | 3 |

Source: publication PMC10041147 (RSC Advances, 2023)
